Laboratory results published in ChEMBL document CHEMBL4145585, “Structures and Activities of Tiahuramides A-C, Cyclic Depsipeptides from a Tahitian Collection of the Marine Cyanobacterium Lyngbya majuscula” (J Nat Prod, 2018).
Values after ≈ are worked out from the molar mass of the structure shown. Active and inactive are the calls of the source. No cut-off for these calls is given here.

What was measured:
Aeromonas salmonicida = test: Antimicrobial activity against Aeromonas salmonicida subsp. salmonicida CIP 103209T after 24 hrs by broth micro dilution assay; format: functional
Summary of the method: (§1)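 Compounds were in DMSO (at most 5% of total volume) and were incubated with the strain in PB medium in 96-well plates at 37 °C for 24 h with stirring. Growth was read as optical density at 630 nm. Runs were in triplicate and averaged. Wells without growth were plated on rich solid medium to tell bacteriostatic from bactericidal action.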

Shewanella baltica = test: Antimicrobial activity against Shewanella baltica CIP 105850T after 24 hrs by broth micro dilution assay; format: functional; summary of the method: as §1
Escherichia coli = test: Antimicrobial activity against Escherichia coli CIP 54.8 after 24 hrs by broth micro dilution assay; format: functional; details: CIP 54.8, 24 h; summary of the method: as §1
Micrococcus luteus = test: Antimicrobial activity against Micrococcus luteus CIP A270 after 24 hrs by broth micro dilution assay; format: functional; details: CIP A270, 24 h; summary of the method: as §1
SH-SY5Y [1] = test: Induction of apoptosis in human SH-SY5Y cells assessed as necrotic cells at 6 uM after 6 hrs by Annexin V-FITC/PI staining based flow cytometry; format: functional
Summary of the method: (§2)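 SH-SY5Y cells were seeded at 1 × 10^6 per well and treated 6 h at 6 μM. Cells were washed in PBS and stained with annexin V–FITC and propidium iodide for 15 min. 10 000 events were analysed by imaging flow cytometry and classed as viable, apoptotic, late apoptotic or necrotic. Staurosporine (1 μM) was the death control. Data are mean ± SEM of three experiments, with Student's t test.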

Vibrio anguillarum = test: Antimicrobial activity against Vibrio anguillarum CIP 63.36T after 24 hrs by broth micro dilution assay; format: functional; summary of the method: as §1
SH-SY5Y [2] = test: Cytotoxicity against human SH-SY5Y cells assessed as decrease in cell viability after 24 hrs by MTT assay; format: functional, cell-based
Summary of the method: (§3)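 SH-SY5Y cells were grown in DMEM/F-12 with 10% FBS at 37 °C in 5% CO2. Cells were seeded at 5 × 10^4 per well one day ahead, then treated at 0.001–100 μM for 24 h. MTT at 500 μg/mL was added for 1 h at 37 °C, cells were lysed with 5% SDS, and absorbance was read at 595 nm. The saponin death control was subtracted, and IC50 came from a log(inhibitor)–response fit.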

Paracentrotus lividus [3] = test: Antiproliferative activity against Paracentrotus lividus eggs assessed as inhibition of first cell division measured 75 mins post fertilization by inverted microscopy; details: 1.25 h
SH-SY5Y [4] = test: Induction of cell death in human SH-SY5Y cells at 15 uM pretreated with caspase inhibitor ZVAD-FMK for 24 hrs followed by compound addition measured after 6 hrs by MTT assay; format: functional, cell-based
Summary of the method: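 SH-SY5Y cells were seeded as for MTT and preincubated with 40 μM Z-VAD-FMK for 24 h. Compound was then added (5, 10, 15 μM) for 6 h, and viability was read by MTT as % of untreated cells. Staurosporine (0.5 μM) was the apoptosis control. Data are mean ± SEM of three independent experiments in triplicate, with Student's t test.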

SH-SY5Y [5] = test: Induction of apoptosis in human SH-SY5Y cells at 6 uM after 6 hrs by Annexin V-FITC/PI staining based flow cytometry; format: functional; summary of the method: as §2
Paracentrotus lividus [6] = test: Induction of apoptosis in Paracentrotus lividus eggs assessed as DNA condensation at 5 uM measured 30 mins post fertilization by DAPI staining staining based assay; format: functional, organism-based
Summary of the method: (§4)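 Fertilized P. lividus eggs were treated with 5 μM compound and stained with DAPI to show nuclear DNA at 30 and 60 min post-fertilization. Chromatin state was compared with untreated control eggs.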

Paracentrotus lividus [7] = test: Induction of apoptosis in Paracentrotus lividus eggs assessed as DNA localization at nuclear periphery at 5 uM measured 30 mins post fertilization by DAPI staining staining based assay; format: functional, organism-based; summary of the method: as §4
Paracentrotus lividus [8] = test: Induction of morphological changes in Paracentrotus lividus eggs assessed as membrane blebbing at 5 uM measured 80 to 120 mins post fertilization by reversed optical microscopy; format: functional, organism-based
Summary of the method: (§5)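 P. lividus fertilized eggs were kept with 5 μM compound, with controls in seawater containing 1% MeOH. Morphology was scored under a reversed optical microscope (20×) at 80 min, 120 min and 18 h post-fertilization. The percentage of each typical phenotype was recorded.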

Paracentrotus lividus [9] = test: Cell cycle arrest in Paracentrotus lividus eggs assessed as dispersion of condensed DNA in nucleus at 5 uM measured 60 mins post fertilization by DAPI staining staining based assay; format: functional, organism-based; summary of the method: as §4
Paracentrotus lividus [10] = test: Antiproliferative activity against Paracentrotus lividus eggs assessed as inhibition of first cell division at 4 uM measured 75 mins post fertilization by inverted microscopy relative to control; format: functional; details: 1.25 h
Summary of the method: (§6)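 Paracentrotus lividus gametes were collected after acetylcholine injection into the coelomic cavity. Fertilized eggs were incubated with compound at 0–30 μM in 96-well microplates. Dividing eggs were scored under an inverted microscope at 75 min post-fertilization, when control eggs had completed first cleavage. The percentage of dividing eggs was recorded.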

Paracentrotus lividus [11] = test: Antiproliferative activity against Paracentrotus lividus eggs assessed as inhibition of first cell division at 2 uM measured 75 mins post fertilization by inverted microscopy relative to control; format: functional; details: 1.25 h; summary of the method: as §6
Paracentrotus lividus [12] = test: Inhibition of cell division in Paracentrotus lividus eggs assessed as reduction in reaching mesenchymal blastula stage at 5 uM measured 18 hrs post fertilization by reversed optical microscopy; format: functional, organism-based; summary of the method: as §5
Paracentrotus lividus [13] = test: Antiproliferative activity against Paracentrotus lividus eggs assessed as cells divided with formation of extracellular cytoplasmic granules at 5 uM measured 80 mins post fertilization by reversed optical microscopy; format: functional; summary of the method: as §5
Paracentrotus lividus [14] = test: Induction of morphological changes in Paracentrotus lividus eggs assessed as granulations of plasmic membrane at 5 uM measured 80 to 120 mins post fertilization by reversed optical microscopy; format: functional, organism-based; summary of the method: as §5
Paracentrotus lividus [15] = test: Induction of DNA fragmentation in Paracentrotus lividus eggs at 5 uM measured 60 mins post fertilization by TUNEL based fluorescence assay; format: functional, organism-based
Summary of the method: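 P. lividus eggs were treated with 5 μM compound. Before first division (60 min post-fertilization), fluorescent TUNEL labelling of 3′-OH DNA ends was done. DNase-treated eggs served as positive control and untreated eggs as negative control.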

Paracentrotus lividus [16] = test: Antiproliferative activity against Paracentrotus lividus eggs assessed as inhibition of cell division at 5 uM measured 80 mins post fertilization by reversed optical microscopy; format: functional, organism-based; summary of the method: as §5
SH-SY5Y [17] = test: Induction of apoptosis in human SH-SY5Y cells at 1 uM after 6 hrs by Annexin V-FITC/PI staining based flow cytometry; format: functional, cell-based
Summary of the method: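 SH-SY5Y cells in DMEM/F-12 with 10% FBS at 37 °C, 5% CO2, seeded at 1 × 10^6 cells per well and exposed 6 h. They were then washed in PBS, stained 15 min with annexin V–FITC plus propidium iodide in binding buffer, and 10 000 events were read by imaging flow cytometry. Cells were classed as viable, apoptotic, late apoptotic or necrotic. Three independent experiments; mean ± SEM; Student's t test vs untreated cells.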

SH-SY5Y [18] = test: Cytotoxicity against human SH-SY5Y cells assessed as decrease in cell viability at 0.001 to 100 uM after 24 hrs by MTT assay; format: functional, cell-based; summary of the method: as §3

Row | SMILES | MIC (Aeromonas salmonicida) [µM] | MIC (Shewanella baltica) [µM] | MIC (Escherichia coli) [µM] | MIC (Micrococcus luteus) [µM] | MIC (Vibrio anguillarum) [µM] | IC50 (SH-SY5Y [2]) [µM] | IC50 (Paracentrotus lividus [3]) [µM] | further results
1 | CCCCC[C@H]1OC(=O)[C@H]([C@@H](C)CC)N(C)C(=O)[C@@H]2CCCN2C(=O)[C@H](Cc2ccccc2)OC(=O)[C@H](C(C)C)N(C)C(=O)[C@H](C(C)C)NC(=O)[C@H]1C | 6.7 to 7 (≈ 4.96 to 5.19 µg/mL) | 16 (≈ 11.9 µg/mL) | 14 (≈ 10.4 µg/mL) | 17 (≈ 12.6 µg/mL) | 7 to 7.4 (≈ 5.19 to 5.48 µg/mL) | 6 | 7 | Activity (SH-SY5Y [1]): 36%; Activity (SH-SY5Y [4]): Active; Activity (SH-SY5Y [5]): 7.9%
2 | C=CCCC[C@H]1OC(=O)[C@H]([C@@H](C)CC)N(C)C(=O)[C@@H]2CCCN2C(=O)[C@H](Cc2ccccc2)OC(=O)[C@H](C(C)C)N(C)C(=O)[C@H](C(C)C)NC(=O)[C@H]1C | 9.4 (≈ 6.95 µg/mL) | 22 (≈ 16.3 µg/mL) | 12 (≈ 8.87 µg/mL) | 29 (≈ 21.4 µg/mL) | 8.5 (≈ 6.28 µg/mL) | 14 | 3.9 | Activity (Paracentrotus lividus [6]): Active; Activity (Paracentrotus lividus [7]): Active; Activity (Paracentrotus lividus [8]): Active; Activity (Paracentrotus lividus [9]): Active; inhibition at 4 µM (Paracentrotus lividus [10]): 60%; inhibition at 2 µM (Paracentrotus lividus [11]): 10%; inhibition (Paracentrotus lividus [12]): Active; Activity (Paracentrotus lividus [13]): 8%; Activity (Paracentrotus lividus [14]): Active; Activity (Paracentrotus lividus [15]): Active; inhibition (Paracentrotus lividus [16]): Active
3 | CN[C@@H]1C[C@H]2O[C@@](C)([C@@H]1OC)n1c3ccccc3c3c4c(c5c6ccccc6n2c5c31)C(=O)NC4 |  |  |  |  |  |  |  | Activity (SH-SY5Y [17]): Active
4 | C#CCCC[C@H]1OC(=O)[C@H]([C@@H](C)CC)N(C)C(=O)[C@@H]2CCCN2C(=O)[C@H](Cc2ccccc2)OC(=O)[C@H](C(C)C)N(C)C(=O)[C@H](C(C)C)NC(=O)[C@H]1C | 27 (≈ 19.9 µg/mL) | > 50 | 35 (≈ 25.8 µg/mL) | 47 (≈ 34.6 µg/mL) | 33 (≈ 24.3 µg/mL) |  | 11 | Activity (SH-SY5Y [18]): inactive
